Source: PubChem BioAssay
SENP8 block-1: inhibitors of human SENP8 protease. Q96LD8. recombinant SENP8, Nedd8 substrate fluorescence. inhibition, % at 20 µM. 360,000 compounds, 0.64% hits. AID 602440; in the data active means inhibition mostly above about 40%, no sharp cut-off; inactive means mostly below about 27%
SENP1 inh: SENP1 (human) catalytic domain inhibition | inhibition, % at 10 µM | recombinant SENP1 catalytic domain, CyPet-SUMO1-YPet FRET cleavage | 360,000 compounds, 0.21% hits;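 active means inhibition at least 30% at 10 µM, raw YFP signal under a set limit, fluorescence ratio 0.5 to 1.5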;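 further: 0% = enzyme with DMSO and 100% = no enzyme wells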
Target sequence (Q9P0U3 419-644 limits assumed): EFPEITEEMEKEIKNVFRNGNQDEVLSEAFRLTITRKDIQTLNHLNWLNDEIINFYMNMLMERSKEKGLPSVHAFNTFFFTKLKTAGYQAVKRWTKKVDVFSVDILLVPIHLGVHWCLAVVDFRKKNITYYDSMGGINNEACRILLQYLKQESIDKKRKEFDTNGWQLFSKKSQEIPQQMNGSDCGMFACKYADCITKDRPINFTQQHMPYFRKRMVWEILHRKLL
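Material: hSENP1 catalytic domain, recombinant; medium: Tris pH 8 with BME, BSA, NP40 and catalase; compound: single concentration of 10 µM compound, 0.5% DMSO final; technique: FRET read of cyan and yellow fluorescence; timing: 50 min enzyme reaction, room temperature, light-protected; reagent: SFCypet-SUMO1-SFYpet substrate at 25 nM; control set: no-enzyme low, enzyme-DMSO high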
HSP90 refold inh: HSP90 refolding inhibition in rabbit reticulocyte lysate; luciferase refolding luminescence, 3 h; inhibition, % at 5.6 µM; 290,000 compounds, 0.91% hits; AID 1789;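 active means inhibition above the screen-wide mean plus 3 SD, computed separately per campaign, cut at about 16% in these data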;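 further: 0% = DMSO wells and 100% = 60 µM geldanamycin wells; inhibitors lower the luminescence because luciferase stays unfolded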
SENP6 inh: blocks the human protease SENP6; Q9GZR1; Recombinant SENP6 catalytic domain, aminoluciferin luminescence; inhibition, % at 10 µM; 330,000 compounds, 1.8% hits;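 active means inhibition above about 50% at the single tested dose, limit read from the data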;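 further: plate controls were DMSO wells with enzyme for no effect and DMSO wells lacking enzyme for full effect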
SENP7 block: blocks the human protease SENP7 | 330,000 compounds, 1.5% hits | AID 434973 | recombinant SENP7, Z-RLRGG-aminoluciferin luminescence, 40 min | Q9BQF6 | inhibition, % at 5 µM;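 active means inhibition above about 50% at the single test dose, limit read from the data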;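 further: plate controls were DMSO with enzyme for no effect and no enzyme buffer wells for full effect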
Target sequence (Q9BQF6 706-1050 limits assumed): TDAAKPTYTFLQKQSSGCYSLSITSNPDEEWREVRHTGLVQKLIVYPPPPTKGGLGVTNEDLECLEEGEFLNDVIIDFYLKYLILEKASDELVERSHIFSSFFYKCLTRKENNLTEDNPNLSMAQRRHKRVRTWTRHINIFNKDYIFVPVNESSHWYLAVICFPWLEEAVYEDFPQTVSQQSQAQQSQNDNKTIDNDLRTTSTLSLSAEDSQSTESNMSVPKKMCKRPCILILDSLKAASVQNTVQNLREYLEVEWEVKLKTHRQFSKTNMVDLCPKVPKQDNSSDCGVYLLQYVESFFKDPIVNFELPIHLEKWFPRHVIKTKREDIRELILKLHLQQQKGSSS
SENP8 block-2: inhibitors of human SENP8 protease | purified SENP8, Z-RLRGG-aminoluciferin cleavage, luminescence | inhibition, % at 10 µM | 330,000 compounds, 1.2% hits; in the data active means inhibition above about 50%
HSP90 inh confirm: HSP90 inhibition, confirmation assay. inhibition, % at 5.9 µM. shares compounds with HSP90 refold inh. AID 1846. rabbit reticulocyte lysate, luciferase refolding luminescence, 3 h. 2,300 compounds, 64% hits; in the data active means inhibition above about 18%;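 further: 0% = vehicle wells and 100% = reference inhibitor wells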
luciferase ctr: blocks native firefly luciferase in HSP90 counter-screen; 2,300 compounds, 48% hits; purified native firefly luciferase, luminescence; shares compounds with HSP90 refold inh; AID 1847; inhibition, % at 5.9 µM;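 active means inhibition above the mean inhibition of all tested sample wells plus 3 SD, cut at about 10% in these data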;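 further: 0% = DMSO with luciferase and 100% = wells lacking luciferase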
* = called active by the depositor; . = not tested or not shown. In the library only some 2.9% were active in any assay of this set; here they are far more common.

SMILES	SENP8 block-1	SENP1 inh	HSP90 refold inh	SENP6 inh	SENP7 block	SENP8 block-2	HSP90 inh confirm	luciferase ctr
COc1cccc(C(=O)Nc2ccccc2F)c1	11	2	-3	19	20	4	.	.
Cc1cccc(NC(=O)CSc2nc3ccc(NC(=O)CSc4nnnn4-c4ccccc4)cc3s2)c1C	.	.	55*	-12	-6	-6	22*	-9
COc1ccc2cnn(CCOc3ccccc3)c(=O)c2c1OC	-36	-1	21*	7	10	-12	32*	20*
O=C1OCC(CO)(CO)N=C1NNc1ccccc1[N+](=O)[O-]	37	5	21*	-3	-8	-4	9	4
Cc1nc(NC(=O)c2ccccc2)sc1-c1csc(Nc2ccc(C(=O)O)cc2)n1	-306	-5	31*	.	.	.	8	-26
CN(C)c1ccc(-c2nn3c(-c4cccnc4)nnc3s2)cc1	.	.	.	-10	-1	-7	.	.
Cc1oc(C(=O)O)cc1COc1ccc2c3c(c(=O)oc2c1)CCC3	-300	-5	19*	31	5	8	8	-15
Cc1csc(N/N=C/c2ccccn2)n1	-5	1	48*	87*	83*	85*	53*	38*
CCCCN1C(=O)/C(=C/C=C2/CC(C)(C)CN2C)SC1=S	46*	-27	-5	6	5	-1	.	.
Cc1ccc(C(=O)n2c3ccccc3c3ccccc32)cc1	8	1	17*	11	0	5	-1	-20
O=C(O)c1ccc(-c2ccccn2)s1	-4	0	7	5	8	-2	.	.
O=C(Nc1ccc(-n2cnnn2)cc1)c1cn2ccccc2n1	-67	28	-1	25	33	-5	.	.
COC(=O)[C@@]12CCCCN1[C@H](c1ccc(-c3ccc4c(c3)OCO4)cc1)[C@H]1C(=O)N(C)C(=O)[C@H]12	8	0	.	-3	3	2	.	.
O=C1NCCNC1c1ccccc1 (centres undefined)	8	0	.	.	.	.	.	.
C=CCNC(=O)c1ccsc1N	28	-2	.	.	.	.	.	.
CCCSc1cc(NCCOC(=O)CCC)c([N+](=O)[O-])c2nonc12	20	-35	-6	12	9	-2	.	.
CCN1CCC[C@H]1CNCCCn1cnc2c(SC)ncnc21	16	-7	.	.	.	.	.	.
COc1ccccc1N(C)S(=O)(=O)c1ccc(C(=O)N2CCCc3ccccc32)cc1	11	1	3	-26	-10	-4	.	.
Cc1ccc2nc(COC(=O)c3cccnc3Cl)cc(=O)n2c1	-486	-1	.	.	.	.	.	.
COCCn1c(C)c(C)c2c(NCCc3ccccc3)ncnc21	-2	-2	60*	16	10	21	63*	63*
Oc1ccccc1Nc1ncnc2c1oc1ccccc12	-58	0	2	-21	-4	2	.	.
O=c1sc2ccccc2c(N2CCCCC2)c1[N+](=O)[O-]	6	4	-2	-16	9	28	.	.
O=C(CCCc1ccccc1)Nc1ccc2c(c1)OCCO2	-2	0	26*	-15	3	5	32*	29*
CCC(C)c1ccc2oc(-c3ccc(NC(=O)Cn4cnc5c(=O)n(C)c(=O)n(C)c54)cc3)nc2c1 (centres undefined)	-278	-5	26*	-17	-12	-14	27*	18*
Cc1nc(SCc2cccc(C(=O)O)c2)nc2c1CCCC2	9	4	18*	-10	-3	-1	47*	18*
SMILES	SENP8 block-1	SENP1 inh	HSP90 refold inh	SENP6 inh	SENP7 block	SENP8 block-2	HSP90 inh confirm	luciferase ctr
O=C(O)c1cc(N/N=C/c2c[nH]c3ccccc23)ccc1Cl	-155	-35	40*	6	7	6	38*	-10
Cc1nc(C)c(C(=O)OCC(=O)Nc2ccccc2)s1	4	-2	.	-4	5	-3	.	.
CC(=O)Nc1cc(C(=O)OCC(=O)c2ccccc2)ccc1C	19	1	24*	-8	3	-10	60*	-17
Nc1nnc(-c2ccccc2[N+](=O)[O-])o1	-10	0	30*	10	-8	-10	-2	-9
O=C(Nc1nc2ccccc2s1)c1c(F)cccc1Cl	5	2	-1	26	12	17	.	.
O=C(Nc1nc2cc3c(cc2s1)OCO3)c1ccco1	-352	3	25*	.	.	.	69*	68*
Cc1c(-c2nc(-c3ccc(C(C)(C)C)cc3)no2)n(C)oc1=O	-199	-2	70*	-2	-1	-9	91*	-24
Cc1ccc(C(=O)/C=C/Nc2ccc([N+](=O)[O-])cc2Br)cc1	-18	-21	7	-14	3	-2	.	.
Cc1cc(/C=N/NC(=O)c2cccs2)c(C)n1-c1ccccc1	-60	0	57*	-29	32	44	71*	66*
CCOc1ccc(OCc2ccc(C(=O)N3CCc4ccccc4C3)o2)cc1	-12	-4	24*	22	6	6	33*	-18
COc1ccc(C(c2c(C)[nH]n(-c3ccccc3)c2=O)c2c(C)[nH]n(-c3ccccc3)c2=O)cc1OC	84*	2	22*	8	31	-4	-1	-9
CSc1ccccc1NC(=O)CN(C)C(=O)C1CC(=O)N(C(C)c2ccccc2)C1 (centres undefined)	2	0	.	2	5	2	.	.
O=C1NC(=O)/C(=C/c2ccc(-c3cc(C(=O)O)ccc3Cl)o2)S1	-327	-100	0	23	20	9	.	.
Oc1c(C=Nc2cccc3cccnc23)sc2ccccc12	.	.	37*	92*	74*	87*	23*	50*
CC(C)c1cc(CNC(=O)C2CCC(=O)N(CCc3ccc(Cl)cc3)C2)on1 (centres undefined)	2	0	-1	4	6	-1	.	.
COc1cc2oc(=O)cc(-c3ccc(-c4ccc(CO)cc4)cc3)c2c(OC)c1OC	-39	2	.	.	-12	.	.	.
COC(=O)c1c(NC(=O)c2ccco2)sc2c1CCC2	-401	-2	3	-6	2	-4	.	.
COc1ccc(N2CCC(CNS(=O)(=O)c3cccc(C(F)(F)F)c3)C2)cc1 (centres undefined)	8	-1	59*	-5	-1	-2	2	-1
COc1ccc(CN2CCCC2C(=O)Nc2ccc(OC)c(OC)c2)cc1OC (centres undefined)	-4	3	4	-19	64*	-3	.	.
